What is called Papp A→B is how fast a substance crosses the layer from the apical side. In general, Kd refers to the concentration at which binding is half-saturated. As usually defined, the half-life is the time in which the quantity being followed falls by half. A lower half-life goes with rapid decline. By clearance is commonly meant the rate of elimination divided by the concentration. A higher clearance goes with a high capacity for elimination. As a reminder, the Cmax is the peak of the concentration-time curve. For orientation: Papp B→A means how fast a substance crosses the layer from the basolateral side. For orientation: Vz means a proportionality between amount in the body and measured concentration, not a real space. Read a high Vz as extensive tissue distribution. As usually defined, the AUC(0-inf) is the area under the concentration-time curve extrapolated to infinity. Lower therefore signals less exposure. Usually solubility (kinetic) stands for solubility judged after dilution from a stock solution rather than from solid. The logD is lipophilicity at a set pH, counting ionised and neutral species. Low readings indicate a more hydrophilic compound, high ones a more lipophilic compound. In general, pKa refers to the pH at which an ionisable group is half protonated. Read a low pKa as a group that gives up its proton readily.

Converted amounts (≈) assume the structure as drawn. Bounds are passed on as bounds.

The source of these data is ChEMBL document CHEMBL3414523, “FimH antagonists: bioisosteres to improve the in vitro and in vivo PK/PD profile” (J Med Chem, 2015).

Series [1] is described as follows: Apparent permeability across apical to basolateral side in human Caco2 cells by LC/MS analysis. Conditions: Caco-2.
For series [2], the system named is Escherichia coli. Nature of the series: Inhibition of adhesion of Escherichia coli UTI89 clinical isolate to human 5637 cells assessed as MAC90 after 10 mins by flow cytometry. The class given is functional. (In general: In flow cytometry, cells or beads pass a laser one at a time.)
The nature of series [3]: Displacement of fluorescently labeled 3'-chloro-N-(2-(3-(3',6'-dihydroxy-3-oxo-3H-spiro[isobenzofuran-1,9'-xanthene]-5-yl)thioureido)ethyl)-4'-((2R,3S,4S,5S,6R)-3,4,5-trihydroxy-6-(hydroxymethyl)tetrahydro-2H-pyran-2-yloxy)biphenyl-4-carboxamide from Escherichia coli recombinant 6-His-tagged FimH CRD expressed in Escherichia coli HM125 after 24 hrs by fluorescence polarization assay. The method, boiled down: (§1)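 Competitive fluorescence polarization with His6-tagged FimH CRD (thrombin cleavage site) and fixed fluorescent reporter ligand, 24 h incubation to reach equilibrium; polarized excitation 485 nm, emission 528 nm on a plate reader. IC50 from four-parameter nonlinear least-squares fit, converted to KD by a modified Cheng–Prusoff equation accounting for ligand depletion.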
(In general: In fluorescence polarisation assays a small probe gives low polarisation when free and higher when bound to something large.)

Series [4] in a line: Plasma protein binding in human by equilibrium dialysis method. In kind it is ADME, cell-free. Particulars: read-out: PPB (converted). On the technique in general: In equilibrium dialysis only unbound substance equilibrates across the membrane.
The nature of series [5]: Half life in rat liver microsomes at 2 uM after 10 mins by LC/MS/MS analysis. Conditions: liver microsomes.
A short description of series [6]: Total clearance in C3H/HeN mouse at 0.625 mg/kg, iv. The class given is ADME, organism-based. Details: dose 0.625 mg/kg, route intravenous. Particulars: in vivo.
Series [7] is described as follows: Cmax in urine of C3H/HeN mouse at 0.625 mg/kg, iv. In kind it is ADME, organism-based. Details: dose 0.625 mg/kg, route intravenous.
Series [8] in a line: Apparent permeability across basolateral to apical side in human Caco2 cells by LC/MS analysis. Particulars: Caco-2.
Series [9] concerns Mus musculus. In words: Half life in C3H/HeN mouse at 0.625 mg/kg, iv. In kind it is ADME, organism-based. Details: dose 0.625 mg/kg, route intravenous. Conditions: in vivo.
Series [10] has as its system Escherichia coli. Nature of the series: Antimicrobial activity against Escherichia coli UTI89 infected in C3H/HeN mouse urinary tract infection model assessed as bacterial load reduction in kidney at 1.25 mg/kg, po administered 40 mins prior to infection measured after 3 hrs (reference value: 6 log10 CFU). In kind it is functional.
The subject of series [11] is Mus musculus. In words: Volume of distribution in C3H/HeN mouse at 0.625 mg/kg, iv. Particulars: in vivo. Details: dose 0.625 mg/kg, route intravenous. The class given is ADME, organism-based.
Series [12] relates to Escherichia coli. In words: Antimicrobial activity against Escherichia coli UTI89 infected in C3H/HeN mouse urinary tract infection model assessed as bacterial load reduction in bladder at 10 mg/kg, po formulated with 5% DMSO in PBS containing 1% Tween 80 administered 40 mins prior to infection measured after 3 hrs relative to control. The class given is functional.
For series [13], the system named is Escherichia coli. In words: Antimicrobial activity against Escherichia coli UTI89 infected in C3H/HeN mouse urinary tract infection model assessed as bacterial load reduction in bladder at 1.25 mg/kg, po administered 40 mins prior to infection measured after 3 hrs (reference value: 6.6 log10 CFU). In kind it is functional.
The nature of series [14]: Displacement of n-heptyl 2-deoxy-alpha-D-mannopyranoside from Escherichia coli recombinant 6-His-tagged FimH CRD expressed in Escherichia coli HM125 after 20 mins by isothermal titration calorimetry.
Series [15] can be described thus: Initial plasma concentration in C3H/HeN mouse at 0.625 mg/kg, iv. On the set-up: dose 0.625 mg/kg, route intravenous. The class given is ADME, organism-based.
Series [16] concerns Escherichia coli. Nature of the series: Antimicrobial activity against Escherichia coli UTI89 infected in C3H/HeN mouse urinary tract infection model assessed as bacterial load reduction in kidney at 10 mg/kg, po formulated with 5% DMSO in PBS containing 1% Tween 80 administered 40 mins prior to infection measured after 3 hrs relative to control. The class given is functional.

Series [17] in a line: AUC (0 to infinity) in C3H/HeN mouse at 0.625 mg/kg, iv. The class given is ADME, organism-based. Particulars: plasma. Details: time infinity, dose 0.625 mg/kg, route intravenous.
Series [18] in a line: physchem. Conditions: buffer, pH 7.4.
Series [19] in a line: physchem. Particulars: octanol/water, pH 7.4.
Series [20] in a line: AUC (0 to infinity) in C3H/HeN mouse at 50 mg/kg, iv. In kind it is ADME, organism-based. On the set-up: time infinity, dose 50 mg/kg, route intravenous. Conditions: plasma.
Series [21] relates to Mus musculus. In words: Volume of distribution in C3H/HeN mouse at 50 mg/kg, iv. The class given is ADME, organism-based. Details: dose 50 mg/kg, route intravenous. Conditions: in vivo.
The test system of series [22] is Mus musculus. In words: Half life in C3H/HeN mouse at 50 mg/kg, iv. The class given is ADME, organism-based. Details: dose 50 mg/kg, route intravenous. Conditions: in vivo.
The nature of series [23]: Initial plasma concentration in C3H/HeN mouse at 50 mg/kg, iv. The class given is ADME, organism-based. Details: dose 50 mg/kg, route intravenous.
For series [24], the system named is Mus musculus. Nature of the series: Total clearance in C3H/HeN mouse at 50 mg/kg, iv. Particulars: in vivo. In kind it is ADME, organism-based. Details: dose 50 mg/kg, route intravenous.
The nature of series [25]: Cmax in urine of C3H/HeN mouse at 50 mg/kg, iv. The class given is ADME, organism-based. On the set-up: dose 50 mg/kg, route intravenous.
A short description of series [26]: Dissociation constant, pKa of the compound by NMR spectroscopy. The class given is physicochemical.
A short description of series [27]: Binding affinity to Escherichia coli recombinant 6-His-tagged FimH CRD expressed in Escherichia coli HM125 after 24 hrs by competitive fluorescence polarization assay. A digest of the protocol: as §1

As for `N#Cc1ccc(-c2ccc(O[C@H]3O[C@H](CO)[C@@H](O)[C@H](O)[C@@H]3O)c(Cl)c2)cc1`, the apical-to-basolateral permeability (Papp A→B) in [1] turned out to be 2.2 ×10⁻⁶ cm/s. Also, in the series on Escherichia coli [2], the Activity stood at 0.094 µg/mL. The equilibrium dissociation constant (Kd) in [3] was under 1 nM; in series [14] it was 1.3 nM. Further, the fraction unbound in [4] was 0.11. In series [5], this compound returned a half-life at 10 min, 2 µM of over 1 h. For the same compound, the clearance in series [6] is 3.63 mL/min. Moreover, the Cmax in [7] worked out at 10 µg/mL. Further, in series [8], the basolateral-to-apical permeability (Papp B→A) was 22.1 ×10⁻⁶ cm/s. In the series with Mus musculus [9], this compound yielded a t1/2 of 0.17 h. Besides, the log10cfu is 1.07 with Escherichia coli [10], 2.68 in the series on Escherichia coli [12], 1.78 in the series on Escherichia coli [13] and 1.04 with Escherichia coli [16]. The compound also gave a volume of distribution (Vz) with Mus musculus [11] of 52.8 mL. This compound also came in with a C0 in [15] of 0.36 µg/mL. In addition, in series [17], the AUC(0-inf) came to 70 ng·h/mL. The compound further had a solubility (kinetic) at 15 h, 500 µM in “physchem [18]” of 192 µg/mL (≈ 490 µM). In the series “physchem [19]”, this compound came in with a logD at 2 h, 1 µM of 2.1.

As for `NC(=O)c1ccc(-c2ccc(O[C@H]3O[C@H](CO)[C@@H](O)[C@H](O)[C@@H]3O)cc2)cc1`, the apparent permeability from apical to basolateral (Papp A→B) in [1] worked out at 0.12 ×10⁻⁶ cm/s. The equilibrium dissociation constant (Kd) in series [3] amounted to 2.8 nM. The Papp B→A in [8] came to 0.61 ×10⁻⁶ cm/s. The kinetic solubility at 15 h, 500 µM in “physchem [18]” was 12 µg/mL (≈ 32 µM). In “physchem [19]”, this compound showed a log distribution coefficient (logD) at 2 h, 1 µM of 0.5.

As to `CNC(=O)c1ccc(-c2ccc(O[C@H]3O[C@H](CO)[C@@H](O)[C@H](O)[C@@H]3O)cc2)cc1`, in series [1], the apical-to-basolateral permeability (Papp A→B) turned out to be 1.1 ×10⁻⁶ cm/s. Further, the Kd stood at 2.9 nM in [3] and 4.3 nM in [14]. Besides, in series [8], the basolateral-to-apical permeability (Papp B→A) was determined as 0.87 ×10⁻⁶ cm/s. The same compound showed a solubility (kinetic) at 15 h, 500 µM in the series “physchem [18]” of 122 µg/mL (≈ 313 µM). The logD at 2 h, 1 µM in “physchem [19]” was 0.8.

`O=C(c1ccc(-c2ccc(O[C@H]3O[C@H](CO)[C@@H](O)[C@H](O)[C@@H]3O)cc2)cc1)N1CCOCC1`: the apparent permeability from apical to basolateral (Papp A→B) in series [1] was found to be 0.18 ×10⁻⁶ cm/s. In addition, the dissociation constant (Kd) came out at 3 nM in series [3] and 5 nM in series [14]. For the same compound, the fraction unbound in series [4] is 0.52. Moreover, the half-life at 10 min, 2 µM in series [5] was over 1 h. Further, in series [8], the Papp B→A was found to be 1.3 ×10⁻⁶ cm/s. In [20], this compound registered an AUC(0-inf) of 25300 ng·h/mL. In the series on Mus musculus [21], this compound came in with a Vz of 28.3 mL. In the series on Mus musculus [22], the t1/2 worked out at 0.4 h. Further, the C0 in series [23] amounted to 110 µg/mL. In the series with Mus musculus [24], this compound gave a CL of 49.4 mL/h. For the same compound, the concentration in series [25] peaked (Cmax) at 4610 µg/mL. In the series “physchem [18]”, the solubility (kinetic) at 15 h, 500 µM was over 250 µg/mL. For the same compound, in “physchem [19]”, the logD at 2 h, 1 µM came to 0.2.

As for `CS(=O)(=O)c1ccc(-c2ccc(O[C@H]3O[C@H](CO)[C@@H](O)[C@H](O)[C@@H]3O)cc2)cc1`, in series [1], the apical-to-basolateral permeability (Papp A→B) stood at 0.36 ×10⁻⁶ cm/s. Besides, the dissociation constant Kd was determined as 1.7 nM in series [3] and 3 nM in series [14]. In addition, the fraction unbound in [4] was 0.01. This compound displayed a half-life at 10 min, 2 µM in series [5] of over 1 h. In addition, the basolateral-to-apical permeability (Papp B→A) in series [8] was 1.76 ×10⁻⁶ cm/s. In addition, in “physchem [18]”, the solubility (kinetic) at 15 h, 500 µM came out at 246 µg/mL (≈ 599 µM). In addition, the logD at 2 h, 1 µM in “physchem [19]” amounted to 0.4.

`CNS(=O)(=O)c1ccc(-c2ccc(O[C@H]3O[C@H](CO)[C@@H](O)[C@H](O)[C@@H]3O)cc2)cc1`: the Kd in series [3] is 2.7 nM; in series [14], 3.5 nM. The fraction unbound in series [4] is under 0.01. This compound displayed a half-life at 10 min, 2 µM in [5] of over 1 h. This compound gave an AUC(0-inf) in [20] of 175000 ng·h/mL. Moreover, in the series on Mus musculus [21], the Vz was found to be 19.5 mL. The t1/2 with Mus musculus [22] amounted to 1.9 h. The C0 in series [23] was 152 µg/mL. Also, in the series with Mus musculus [24], the CL stood at 7.1 mL/h. Moreover, in series [25], the peak level (Cmax) was 387 µg/mL.

Consider `OC[C@H]1O[C@H](Oc2ccc(-c3cc(F)c(O)c(F)c3)cc2)[C@@H](O)[C@@H](O)[C@@H]1O`, for which the Papp A→B in series [1] is 0.4 ×10⁻⁶ cm/s. The pKa in series [26] came out at 6.5. Moreover, the dissociation constant Kd in series [3] worked out at 3.7 nM. Further, in [8], the apparent permeability from basolateral to apical (Papp B→A) turned out to be 1.9 ×10⁻⁶ cm/s. In “physchem [18]”, this compound came in with a solubility (kinetic) at 15 h, 500 µM of over 150 µg/mL. Besides, the log distribution coefficient (logD) at 2 h, 1 µM in “physchem [19]” came to 1.1.

For the compound `O=C(NCCOCCOCCNC(=S)Nc1ccc2c(c1)C(=O)OC21c2ccc(O)cc2Oc2cc(O)ccc21)c1ccc(-c2ccc(O[C@H]3O[C@H](CO)[C@@H](O)[C@H](O)[C@@H]3O)c(Cl)c2)cc1`, the Kd in series [27] is 9.9 nM.
